Source: PMC5621377 (Clinical cancer research : an official journal of the …, 2016)

Test system: patients with Rb+ advanced solid tumors or lymphomas
Test: Safety assessments, adverse events
Format: in vivo, human
Summary of the method: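 Oral test compound given daily 3-weeks-on/1-week-off in 28-day cycles, with doses escalated by a Bayesian logistic regression model with overdose control. Safety assessments, including ECGs, were done at baseline and at regular intervals. AEs were graded by CTCAE v4.0 and classed as suspected related to treatment. All patients dosed at least once were included; summaries were descriptive per dose level.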

[1] = 400 mg 3-weeks-on/1-week-off, n = 5
[2] = 600 mg 3-weeks-on/1-week-off, n = 67
[3] = 600 mg continuous dosing, n = 7
[4] = 750 mg 3-weeks-on/1-week-off, n = 14

## CN(C)C(=O)c1cc2cnc(Nc3ccc(N4CCNCC4)cn3)nc2n1C1CCCC1 [ribociclib]
[1]
  Nausea, Grade All, AE suspected related to study treatment: 1 (20) n (%)
  Neutropenia, Grade 3/4, AE suspected related to study treatment: 1 (20) n (%)
  Neutropenia, Grade All, AE suspected related to study treatment: 2 (40) n (%)
  Thrombocytopenia, Grade 3/4, AE suspected related to study treatment: 0 n (%)
  Thrombocytopenia, Grade All, AE suspected related to study treatment: 1 (20) n (%)
  Vomiting, Grade 3/4, AE suspected related to study treatment: 0 n (%)
  Vomiting, Grade All, AE suspected related to study treatment: 2 (40) n (%)
[2]
  Anemia, Grade 3/4, AE suspected related to study treatment: 2 (3) n (%)
  Anemia, Grade All, AE suspected related to study treatment: 19 (28) n (%)
  Appetite decreased, Grade 3/4, AE suspected related to study treatment: 0 n (%)
  Appetite decreased, Grade All, AE suspected related to study treatment: 5 (7) n (%)
  Blood creatinine increased, Grade 3/4, AE suspected related to study treatment: 0 n (%)
  Blood creatinine increased, Grade All, AE suspected related to study treatment: 4 (6) n (%)
  Diarrhea, Grade 3/4, AE suspected related to study treatment: 2 (3) n (%)
  Diarrhea, Grade All, AE suspected related to study treatment: 18 (27) n (%)
  Fatigue, Grade 3/4, AE suspected related to study treatment: 2 (3) n (%)
  Fatigue, Grade All, AE suspected related to study treatment: 22 (33) n (%)
  Leukopenia, Grade 3/4, AE suspected related to study treatment: 13 (19) n (%)
  Leukopenia, Grade All, AE suspected related to study treatment: 31 (46) n (%)
  Lymphopenia, Grade 3/4, AE suspected related to study treatment: 12 (18) n (%)
  Lymphopenia, Grade All, AE suspected related to study treatment: 15 (22) n (%)
  Nausea, Grade 3/4, AE suspected related to study treatment: 1 (1) n (%)
  Nausea, Grade All, AE suspected related to study treatment: 30 (45) n (%)
  Neutropenia, Grade 3/4, AE suspected related to study treatment: 19 (28) n (%)
  Neutropenia, Grade All, AE suspected related to study treatment: 31 (46) n (%)
  Thrombocytopenia, Grade 3/4, AE suspected related to study treatment: 6 (9) n (%)
  Thrombocytopenia, Grade All, AE suspected related to study treatment: 23 (34) n (%)
  Vomiting, Grade 3/4, AE suspected related to study treatment: 0 n (%)
  Vomiting, Grade All, AE suspected related to study treatment: 17 (25) n (%)
[3]
  Anemia, Grade 3/4, AE suspected related to study treatment: 0 n (%)
  Anemia, Grade All, AE suspected related to study treatment: 2 (29) n (%)
  Appetite decreased, Grade 3/4, AE suspected related to study treatment: 0 n (%)
  Appetite decreased, Grade All, AE suspected related to study treatment: 0 n (%)
  Blood creatinine increased, Grade 3/4, AE suspected related to study treatment: 0 n (%)
  Blood creatinine increased, Grade All, AE suspected related to study treatment: 1 (14) n (%)
  Diarrhea, Grade 3/4, AE suspected related to study treatment: 0 n (%)
  Diarrhea, Grade All, AE suspected related to study treatment: 0 n (%)
  Fatigue, Grade 3/4, AE suspected related to study treatment: 1 (14) n (%)
  Fatigue, Grade All, AE suspected related to study treatment: 5 (71) n (%)
  Leukopenia, Grade 3/4, AE suspected related to study treatment: 5 (71) n (%)
  Leukopenia, Grade All, AE suspected related to study treatment: 6 (86) n (%)
  Lymphopenia, Grade 3/4, AE suspected related to study treatment: 2 (29) n (%)
  Lymphopenia, Grade All, AE suspected related to study treatment: 3 (43) n (%)
  Nausea, Grade 3/4, AE suspected related to study treatment: 0 n (%)
  Nausea, Grade All, AE suspected related to study treatment: 3 (43) n (%)
  Neutropenia, Grade 3/4, AE suspected related to study treatment: 5 (71) n (%)
  Neutropenia, Grade All, AE suspected related to study treatment: 6 (86) n (%)
  Thrombocytopenia, Grade 3/4, AE suspected related to study treatment: 0 n (%)
  Thrombocytopenia, Grade All, AE suspected related to study treatment: 2 (29) n (%)
  Vomiting, Grade 3/4, AE suspected related to study treatment: 0 n (%)
  Vomiting, Grade All, AE suspected related to study treatment: 2 (29) n (%)
600 mg/day (RDE)
  patients with asymptomatic QTcF prolongation: 9%
[4]
  Anemia, Grade 3/4, AE suspected related to study treatment: 1 (7) n (%)
  Anemia, Grade All, AE suspected related to study treatment: 3 (21) n (%)
  Appetite decreased, Grade 3/4, AE suspected related to study treatment: 0 n (%)
  Appetite decreased, Grade All, AE suspected related to study treatment: 3 (21) n (%)
  Blood creatinine increased, Grade 3/4, AE suspected related to study treatment: 0 n (%)
  Blood creatinine increased, Grade All, AE suspected related to study treatment: 3 (21) n (%)
  Diarrhea, Grade 3/4, AE suspected related to study treatment: 0 n (%)
  Diarrhea, Grade All, AE suspected related to study treatment: 4 (29) n (%)
  Fatigue, Grade 3/4, AE suspected related to study treatment: 0 n (%)
  Fatigue, Grade All, AE suspected related to study treatment: 5 (36) n (%)
  Leukopenia, Grade 3/4, AE suspected related to study treatment: 0 n (%)
  Leukopenia, Grade All, AE suspected related to study treatment: 6 (43) n (%)
  Lymphopenia, Grade 3/4, AE suspected related to study treatment: 1 (7) n (%)
  Lymphopenia, Grade All, AE suspected related to study treatment: 6 (43) n (%)
  Nausea, Grade 3/4, AE suspected related to study treatment: 1 (7) n (%)
  Nausea, Grade All, AE suspected related to study treatment: 8 (57) n (%)
  Neutropenia, Grade 3/4, AE suspected related to study treatment: 5 (36) n (%)
  Neutropenia, Grade All, AE suspected related to study treatment: 8 (57) n (%)
  Thrombocytopenia, Grade 3/4, AE suspected related to study treatment: 3 (21) n (%)
  Thrombocytopenia, Grade All, AE suspected related to study treatment: 5 (36) n (%)
  Vomiting, Grade 3/4, AE suspected related to study treatment: 0 n (%)
  Vomiting, Grade All, AE suspected related to study treatment: 4 (29) n (%)
